This is an account of results in ChEMBL document CHEMBL4513216, “Probing the Open Global Health Chemical Diversity Library for Multistage-Active Starting Points for Next-Generation Antimalarials” (ACS Infect Dis, 2020).

The nature of the data set: Toxicity liver stage against HepG2, at 10uM. Type of data set: cell-based. Set-up: test concentration 10 uM, cell line HepG2-A16-CD81EGFP. Conditions: human, HepG2-A16-CD81EGFP cells; read-out: INHIBITION
A digest of the protocol:
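Uninfected HepG2-A16-CD81EGFP cells, 3 × 10^3 per well, 1536-well, plated on prespotted compound at 10 μM final, parasite-free screening media added to match infected plates; puromycin 10 μM positive, DMSO 0.5% negative; run in parallel with 48 h PbLuc assay at 37 °C, 5% CO2; viability by CellTiter-Glo luminescence, normalized to controls.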
`COCC(=O)N[C@H]1C[C@@H](Cc2cc(CN3CCOCC3)on2)C1(C)C`: the cytotoxicity at 10 µM worked out at 0.66%. Then `Cc1cc(NC(=O)NCCCSc2nncn2C)no1`, with 0.0537%; and `O=C(Cc1cc(-c2ccc3c(c2)OCO3)on1)NC1CCCC1`, with -2.34%. In the case of `CCOc1nn(CC)cc1-c1nnc(SCC)n1C`, the cytotoxicity at 10 µM was 1.81%. `Cc1nnsc1C(=O)NCC1CCN(c2ccccn2)CC1`: the cytotoxicity at 10 µM worked out at 11.9%. Then `COCCCNC(=O)c1cn(C(C)C)cc2c(=O)[nH]nc1-2`, with -4.45%; and `COCC(C)NC(=O)c1nnn(-c2ccc(F)cc2)n1` (stereo unspecified), with -20.6%. Then `Cc1cc(C(=O)N(CC(F)(F)F)C2CCOCC2)c(C)o1`, with -0.541%; and `O=C(C1CCOCC1)N1CCC2(CCC(C(=O)N3CCCC3)O2)CC1` (stereo unspecified), with 6.41%; and `CCS(=O)(=O)N1CCCC2(CCCC(=O)N2C)C1` (stereo unspecified), with 8.86%. Then `CC(=O)N1C[C@H]2CN(CC3CC3)C(=O)[C@H]2C1`, with 6.32%; and `CN(C)C(=O)CN1CCC2(CC1)COC2`, with 5.53%. As for `COCCO[C@@H]1CCN(c2cc(OC)ncn2)[C@H]1Cc1cnn(C)c1`, the cytotoxicity at 10 µM is -142%. For `CCc1c(C)n(CC(=O)OC)c2nc3ccccc3n2c1=O`, the cytotoxicity at 10 µM was found to be 1.44%. Turning to `CC1=Nc2c(c(=O)[nH]n2C2CCCC2)C(c2cccc(O)c2)S1` (stereo unspecified), the cytotoxicity at 10 µM worked out at 4.8%. The value for `CNc1nc2c(s1)C(c1c(Cl)cccc1Cl)CC(=O)N2` (stereo unspecified) was -10.4%.

As to `Cc1ccccc1CNCc1cc(Cl)ccc1O`, the cytotoxicity at 10 µM is -5.9%. Then `COCc1nc(N(C)C)ncc1C(=O)Nc1ccn(C)n1`, with -0.782%; and `CCC(=O)N1CCC(c2ncc(C(=O)Nc3ccccc3)c(C)n2)C1` (stereo unspecified), with 6.96%; and `CN(C)Cc1cccc(-c2cccnc2C(=O)NCc2ccccn2)c1`, with 5.39%. Then `COc1cc(CCC(=O)N2CCC(c3cncc(C)n3)CC2)on1`, with 4.46%; and `Cc1cc(C)n(C2CCN(S(=O)(=O)N3CCOCC3)CC2)n1`, with 3.88%.

For the compound `O=C(O)c1ccc(=O)n(CC(c2ccc(F)cc2)N2CCCCCC2)c1` (stereo unspecified), the cytotoxicity at 10 µM was found to be 1.31%. For the compound `CNC(=O)C1(CCCc2ccccn2)CN(Cc2coc(C)n2)C1`, the cytotoxicity at 10 µM turned out to be 8.62%. Consider `O=C(O)c1ccccc1-n1cnc(CN2CCCCCC2)c1`, for which the cytotoxicity at 10 µM is -8.94%.

For `CCCn1cc(C(=O)NCc2nnc(-c3ccc(C)nc3)o2)c(C)n1`, the cytotoxicity at 10 µM was -0.277%. For `Cc1cccc(N2CCOC(C(=O)O)C2)c1` (stereo unspecified), the cytotoxicity at 10 µM is -8.89%.

For the compound `CN(C)[C@@H]1CN(C(=O)c2ccc3ccccc3n2)C[C@H]1O`, the cytotoxicity at 10 µM is -22.5%. As to `CNc1cncc(C2CCCN2S(=O)(=O)c2cccc(F)c2)n1` (stereo unspecified), the cytotoxicity at 10 µM is -15.3%.

In the case of `O=C(CN1CCCC1)N1CCCC(c2cc(=O)n3c(n2)CCCCC3)C1` (stereo unspecified), the cytotoxicity at 10 µM was -13.7%. In the case of `CN1CCN(c2ncc(-c3cnccn3)c([C@H]3CCCO3)n2)CC1`, the cytotoxicity at 10 µM was -20%. Then `Cc1cc2c(=O)n3c(nc2s1)CCN(C(=O)c1cn(C)nc1C)CC3`, with -22.6%. As to `O=C(Cn1cccnc1=O)NC(Cc1ccsc1)c1cccnc1` (stereo unspecified), the cytotoxicity at 10 µM is -25.7%. Regarding `CCc1cnc(CNC(=O)NC2CC(C)(C)OC2(C)C)s1` (stereo unspecified), the cytotoxicity at 10 µM is 10.3%. `CCCn1nc2c(cc1=O)CN(CC1CCCCO1)CC2` (stereo unspecified): the cytotoxicity at 10 µM came out at 12.5%. As for `Cc1nn(C)c(Cl)c1C1CCCN1CC(=O)NC1CCCCC1` (stereo unspecified), the cytotoxicity at 10 µM stood at 7.09%. With `CN(Cc1cnn(C)c1)C1CCCN(Cc2noc(C3CC3)n2)C1` (stereo unspecified), the cytotoxicity at 10 µM is -8.44%. Then `COCCOc1nc(-c2ccccc2Cl)no1`, with 9.4%; and `COc1c(C2CCCN2C(=O)c2sccc2C#N)c(C)nn1C` (stereo unspecified), with 3.33%; and `CC(NCc1cccnc1)c1cc2c(cc1Br)OCCO2` (stereo unspecified), with 2.46%. With `CCNC(=O)CCC(=O)N1CCC(Oc2cc(C)ccc2C)CC1`, the cytotoxicity at 10 µM is -4.59%. With `Cc1c(C(=O)N2CCSCC2)sc2nc(C(F)(F)F)ccc12`, the cytotoxicity at 10 µM was -8.58%. On to `CCN(C)C(=O)Nc1cc(F)c(OC)cc1F`, for which the cytotoxicity at 10 µM is -10.4%. `Cc1cnn(C2CN(c3ncnc4[nH]ccc34)C2)c1`: the cytotoxicity at 10 µM was found to be 8%. With `CCC(C)CNCC1(S(C)(=O)=O)CCOCC1` (stereo unspecified), the cytotoxicity at 10 µM is -11.4%. Consider `CC(NCC(=O)N1CCc2sccc2C1)c1ccccc1F` (stereo unspecified), for which the cytotoxicity at 10 µM came to 1.8%. The value for `CN1CCC(NCC(O)c2cccc(OCc3ccccc3)c2)CC1` (stereo unspecified) was -11.7%. Then `Cc1ccc(C(=O)N(C)Cc2cc(Br)cs2)c(=O)[nH]1`, with -0.782%; and `Cc1ccc(C(=O)N(C)Cc2cscn2)c(=O)[nH]1`, with -7.69%; and `Cn1nccc1-c1cnc2n1CCC21CCN(C(=O)C2(C)CC2)CC1`, with -123%. On to `CS(=O)(=O)NC[C@]12COC[C@H]1CN(C(=O)C1CCSCC1)C2`, for which the cytotoxicity at 10 µM was -112%. As for `CN1C(=O)CC(c2cnn(C)c2)C12CCN(C(=O)c1ccno1)CC2` (stereo unspecified), the cytotoxicity at 10 µM was -74.1%. The value for `CCCN(Cc1cccnc1)C(=O)C1CCNC1` (stereo unspecified) was 8.97%; that for `COCCN(C)Cc1cn(C)nc1-c1ccc2c(c1)OCCO2` was -0.65%; that for `CC(C)[C@H]1CN(CC2CCC2)C[C@@H]1NC(=O)c1ccc(=O)[nH]c1` was -7.85%. Then `COCCCC1(C(=O)O)CCCN(Cc2ccccc2C)C1` (stereo unspecified), with -4.58%; and `Cc1nc(N(C)C)nc(-c2cccc(-c3ccn(CCCO)n3)c2)c1C`, with -6.51%; and `CN(CCCN1CCCCCC1)C(=O)c1ccccc1NCC(=O)O`, with -4.84%. The value for `O=c1c2cccnc2ccn1Cc1nccn1C1CC1` was -4.87%. With `CC(C)c1cc(C(=O)NCCN2CCCCC2CO)on1` (stereo unspecified), the cytotoxicity at 10 µM was determined as 2.07%.

Regarding `Cc1cccnc1[C@H](C)NC(=O)c1cccc(CC2CCNCC2)c1`, the cytotoxicity at 10 µM is -5.22%. For `Cc1ccsc1[C@@H]1CCN(C(=O)CCc2cc(O)no2)C[C@H]1O`, the cytotoxicity at 10 µM was -4.73%. In the case of `CCc1nn(C)c(Cl)c1CN1CCCC2(C1)CN(C)C(=O)O2` (stereo unspecified), the cytotoxicity at 10 µM was found to be 5.44%. Turning to `COc1cccc(OCc2cc(C(=O)NC[C@@H]3CCCN3)n[nH]2)c1`, the cytotoxicity at 10 µM stood at 0.732%. Then `CCOc1ccc(C(=O)CCC(=O)NCCc2nncn2CC)cc1C`, with -10.7%; and `CCN(Cc1cnn(C)c1)C[C@H]1CC[C@@H](Cc2cccc(CN)c2)O1`, with -0.189%. As for `CCc1nc(C)sc1CN1C[C@@H](C)[C@@](C)(O)C1`, the cytotoxicity at 10 µM is -1.47%. Then `CN(Cc1ccccc1)C(=O)CCN1CCC2(CC1)[C@H](O)C[C@@H]2O`, with -7.55%; and `O=C(COc1cccnc1)NCc1nncn1C1CCCCC1`, with 3.46%; and `CCCOC(C)C(=O)NCc1cc2n(n1)CCCN(C1CCCCC1)C2` (stereo unspecified), with 2.5%. For `CCC(Cn1ccnc1)n1cnc2c(C)csc2c1=O` (stereo unspecified), the cytotoxicity at 10 µM was -4.34%. Then `COCc1nc2ncc3c(=O)n(-c4ccc(OC)cc4)ccc3n2n1`, with 8.1%; and `COCCOC1CCN(C(C(=O)O)c2ccc3c(c2)OCO3)CC1` (stereo unspecified), with 9.07%; and `Cc1c(CN2CCC(C(=O)O)(n3ccnc3)CC2)oc2ccccc12`, with -4.86%.

Take `Cc1cncc(C(=O)N2CCCC(O)(CO)C2)c1` (stereo unspecified): the cytotoxicity at 10 µM worked out at 2.09%. The value for `CC(C)CCN1CC2(CCCN(C(=O)c3cscn3)C2)CCC1=O` (stereo unspecified) was -13.9%; that for `CN(CCO)Cc1nnc(C2CCN(C(=O)C(C)(C)C)CC2)n1C` was 22.6%. Then `Cc1cccnc1CNCC1(O)CCCN(CC2CCCCC2)C1=O` (stereo unspecified), with -2.37%. The value for `CC(C)c1nn(C)c(N(C)C)c1CNCc1cccnc1N(C)C` was -8.66%; that for `CNC(=O)CCCNCc1c(C)nn(C)c1N(C)C` was -8.18%. In the case of `Cc1cc(C(=O)NCc2ccnc(N3CCN(C)CC3)c2)c(C)s1`, the cytotoxicity at 10 µM was -10.7%. On to `CCC1CCCN(C(=O)Cc2csc(-c3ncccn3)n2)C1` (stereo unspecified), for which the cytotoxicity at 10 µM was -5.15%.

As to `COc1ccc(OC)c(C(O)CN2CC(n3cccn3)C2)c1` (stereo unspecified), the cytotoxicity at 10 µM was -8.42%.

Consider `NC(=O)c1ccc(S(=O)(=O)NC2CCN(Cc3ccccc3)C2=O)cc1` (stereo unspecified), for which the cytotoxicity at 10 µM was -9.96%. As to `CC(=O)N1CC2(CCNCC2)c2cc(Cl)ccc21`, the cytotoxicity at 10 µM is -0.655%. For the compound `c1ccc(CN2CC[C@@H]3O[C@H](COCc4ccncc4)CC[C@@H]32)nc1`, the cytotoxicity at 10 µM came out at 3.5%. With `O=C(c1ccncc1F)N1C[C@@H]2OCCN(CC3CC3)[C@@H]2C1`, the cytotoxicity at 10 µM is -141%. Then `Cc1ncsc1CN1C[C@@H]2COC[C@]2(CNC(=O)c2ccco2)C1`, with -73.8%; and `COCCN1C2(CCN(Cc3nccs3)C2)c2ccccc2S1(=O)=O` (stereo unspecified), with -65.7%; and `CN(C)C(=O)CN1CC[C@@H]2O[C@@H](COCc3cccnc3)CC[C@@H]21`, with -67.2%. Then `CNC(=O)CN1CCCC12CCN(C(=O)c1cccc(F)c1)CC2`, with 6.62%; and `CCN1CC[C@@]2(C(=O)N3CCOCC3)CCN(C(=O)C(C)C)CC[C@@H]12`, with -11.5%; and `COc1ccc(OC)c(CN2CCc3nc4ccsc4c(=O)n3CC2)c1`, with 43.5%.

In the case of `O=C1C[C@H]2[C@@H](CCN2Cc2ccccn2)N1CCN1CCOCC1`, the cytotoxicity at 10 µM is -1.45%. For `CCc1ccc(NC(=O)N2C[C@@H]3C[C@H](C(=O)NC)[C@H](C2)O3)cc1`, the cytotoxicity at 10 µM was found to be 5.4%. The value for `CN(C)C(c1ccccn1)C1CCC(CNC(=O)C2CCCC2)CC1` (stereo unspecified) was 10.5%.
